Source: PubChem BioAssay (several laboratories)
Rce1 inh: inhibitors of yeast Ras-converting enzyme; AID 2563; yeast membranes, quenched prenylated peptide cleavage fluorescence; Q03530; calls only; 0.27% of 290,000 active;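 active means fall in fluorescence gain of 50% or more versus controls, with final raw signal at or below 3038400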;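 further: plate controls were neutral control wells for no effect and wells lacking membranes for full effect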
MEKK2 mut-MEK5: signal of MEK5 binding to mutant human MEKK2 PB1 domain; percent response, % at 10 µM; bead flow cytometry, Alexa488-MEK5 binding to MEKK2 mutant; 0.35% of 290,000 active; in the data active means percent response above about 24%, passing the limit was not always enough
T cell HTS: T cell immune modulators affecting CD8 T cell-vesicle binding | 0.068% of 330,000 active | AID 2052 | response (vesicle binding), % at 7 µM | 2C CD8+ T cell-vesicle binding, flow cytometry; hits give low values;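 active means response, share of CD8 T cells binding vesicles, and their 90th percentile fluorescence all below set limits, cut at about 80% in these data, passing the limit was not always enough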;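 further: values below 100% mean blocked vesicle binding to the CD8+ T cells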
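Material: murine 2C transgenic CD8+ T lymphocytes / Also added: QL9-peptide-loaded Drosophila micro-vesicles bearing Ld, ICAM-1 and B7-1 / Schedule: binding step 1.5 h, 37 °C, antibody labelling 20 min, ice / Signal: flow cytometry, PE anti-B7-1 (FL2) versus Alexa647 anti-CD8 (FL8), PFA-fixed / Evaluation: percent CD8+ FL2 mean versus row control / Benchmarks: naked versus QL9-loaded vesicles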
UCH37 inh: human UCH37 deubiquitinating enzyme inhibition; Q9Y5K5; purified proteasome/UCH37, Ub-AMC cleavage fluorescence; inhibition, % (no concentration beside the values); 0.33% of 330,000 active; AID 588478;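 active means mean inhibition over replicate wells above about 20%, limit read from the data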;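 further: 0% = compound-free wells with enzyme and 100% = wells lacking proteasome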
Target sequence (Q9Y5K5 whole entry, looked up): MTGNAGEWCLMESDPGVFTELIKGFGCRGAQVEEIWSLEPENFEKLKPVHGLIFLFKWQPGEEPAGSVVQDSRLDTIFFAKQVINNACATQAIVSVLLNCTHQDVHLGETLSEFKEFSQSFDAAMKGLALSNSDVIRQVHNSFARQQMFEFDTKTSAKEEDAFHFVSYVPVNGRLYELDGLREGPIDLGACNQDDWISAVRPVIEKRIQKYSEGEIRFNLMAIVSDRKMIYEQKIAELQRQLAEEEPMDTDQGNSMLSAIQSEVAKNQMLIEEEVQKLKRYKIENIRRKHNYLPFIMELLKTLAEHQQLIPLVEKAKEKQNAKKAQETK
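assay system = human UCH37 enzyme supplied as purified proteasome complex | amount = proteasome at 0.15 nM in the dispensed enzyme solution | schedule = 30 min compound-proteasome preincubation then 25 min substrate reaction, room temperature | measured by = fluorescence, ex 355 nm, em 460 nm | benchmarks = no-proteasome wells (full inhibition) and compound-free wells (no inhibition)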
MEKK3 PB1 HTS: MEKK3-MEK5 PB1 interaction, increase or decrease. 1.4% of 290,000 active. bead-based flow cytometry, Alexa488-MEK5 binding to MEKK3; actives lie on both sides; 0 = blocked by unlabeled MEK5, 100 = vehicle. Q99759. binding response (% of control), % at 10 µM;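 active means binding response more than 3 SD above or below the average of its plate-row segment, actives on both sides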;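 further: Alexa488 bead fluorescence after subtracting the streptavidin-only scavenger bead signal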
MEKK2wt PB1 HTS: raises or lowers MEK5 binding to wildtype human MEKK2 PB1 domain; 1.1% of 290,000 active; binding response (% of control), % at 10 µM; Q9Y2U5; bead flow cytometry, Alexa488-MEK5 binding to MEKK2 WT; actives lie on both sides; in the data active means binding response below about 67% or above about 130%
MEKK2wt confirm: raises or lowers MEK5 binding to wildtype human MEKK2, retest; 2.4% of 5,900 active; bead flow cytometry, Alexa488-MEK5 binding to MEKK2 WT; actives lie on both sides; binding response (% of control), % at 10 µM; shares compounds with MEKK3 PB1 HTS; in the data active means binding response below about 16% or above about 210%; inactive means in between
MEKK2mut confirm: signal of MEK5 binding to mutant human MEKK2, retest; AID 1893; shares compounds with MEKK3 PB1 HTS; percent response, % at 10 µM; bead flow cytometry, Alexa488-MEK5 binding to MEKK2 mutant; 2% of 5,900 active; in the data active means percent response mostly above about 71%, no sharp cut-off; inactive means mostly below about 38%;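 further: higher means compound restores mutant binding toward wildtype level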
MEKK3 confirm: confirmation of inhibitors of MEK5 binding to human MEKK3; bead flow cytometry, Alexa488-MEK5 binding to MEKK3; hits give low values; AID 1894; 1.8% of 5,900 active; shares compounds with MEKK3 PB1 HTS; binding response (% of control), % at 10 µM;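 active means binding response below 72% of control, or above a set upper limit, though filed actives all read lower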;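 further: 100% = DMSO only wells and 0% = binding blocked by excess unlabeled MEK5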
The depositor's hits bear a star; i = inactive; nt = no result shown; ! = a repeat was not active; [ ] = remark or other dose. Only some compounds are listed: those with a hit (about 2.5% of all), similar ones and a draw of the others.

SMILES	Rce1 inh	MEKK2 mut-MEK5	T cell HTS	UCH37 inh	MEKK3 PB1 HTS	MEKK2wt PB1 HTS	MEKK2wt confirm	MEKK2mut confirm	MEKK3 confirm
CCc1nnc(NC(=O)CN2C(=O)/C(=C/c3cc(OC)c(OC)c(OC)c3)SC2=S)s1	i	1.0	234.8	1.0	159.0*	95.0	88.0	-5.0	100.0
C/C(N)=C(/C#N)C(=O)COC(=O)c1ccncc1	i	6.0	86.9	4.9	135.0*	113.0	104.0	2.0	104.0
COc1cccc(C(=O)NCCCNC(=O)c2cccc(OC)c2)c1	i	3.0	175.3	4.4	103.0	103.0	nt	nt	nt
Cc1cc(NC(=O)COC(=O)COc2ccc3c(c2)CCC3)no1	i	11.0	249.1	6.7	132.0*	131.0	105.0	2.0	104.0
CN(C)CC/C=C1\c2ccccc2Sc2ccc(Cl)cc21	i	17.0	74.4	-0.3	72.0*[inhibitor]	164.0*	136.0	16.0	99.0
Cc1cccc(Cn2cc(/C=C/[N+](=O)[O-])c3ccccc32)c1	i	-11.0	265.8	-0.3	86.0	57.0*[inhibitor]	90.0	-7.0	100.0
COc1cc(C=NNC(=O)c2cc(-c3ccccc3)nc3ccccc23)cc(OC)c1O	nt	nt	nt	5.8	nt	nt	nt	nt	nt
COc1cc(C(=O)OCC2CC(c3ccccc3)=NO2)cc(OC)c1OC (stereo not given)	i	280.0*	326.2	4.7	101.0	93.0	100.0	0.0	104.0
COc1ccc(NC(=O)c2nc[nH]c2C(=O)N2CCC(C)CC2)cc1	i	-7.0	677.9	-0.1	75.0*[inhibitor]	101.0	100.0	-1.0	101.0
Cc1cc(NS(C)(=O)=O)c(=O)n(Cc2cccc(F)c2)c1	i	8.0	nt	-10.5	98.0	20.0*[inhibitor]	102.0	-1.0	102.0
Clc1ccccc1-c1csc(Nc2cccnc2)n1	i	-40.0	406.3	5.2	47.0*[inhibitor]	59.0	103.0	5.0	103.0
COc1ccccc1N1CCN(CC(O)COc2cccc3ccccc23)CC1 (stereo not given)	i	1.0	746.6	2.1	75.0*![inhibitor]	95.0	119.0	14.0	106.0
CCc1c(C(=O)NN=Cc2ccsc2)csc1C	nt	nt	nt	1.8	nt	nt	nt	nt	nt
Cc1nn(-c2ccccc2)c(N=Cc2ccccc2O)c1-c1ccccc1	nt	nt	nt	-0.8	nt	nt	nt	nt	nt
O=C(N/N=C/c1ccc([N+](=O)[O-])o1)c1cn(-c2ccccc2)nc1-c1ccccc1	i	0.0	439.4	nt	139.0*	104.0	102.0	9.0	108.0
CC(CC(=O)NC1C2CC3CC(C2)CC1C3)=NNC(=O)Cc1cccs1 (stereo not given)	nt	nt	nt	1.8	nt	nt	nt	nt	nt
COCc1c(Br)c(C)nc(OCC(=O)NN=Cc2cc(C)n(-c3ccc([N+](=O)[O-])cc3)c2C)c1C#N	nt	nt	nt	1.2	nt	nt	nt	nt	nt
Cc1[nH]n(-c2ccc([N+](=O)[O-])cc2)c(=O)c1C=NCCN1CCN(C(=O)c2cccc(F)c2)CC1	i	8.0	219.2	8.8	127.0*	126.0	110.0	13.0	105.0
Cc1ccc(C2CCN(C(=S)NC(C)C)C2)cc1 (stereo not given)	i	-40.0	304.2	0.5	48.0*[inhibitor]	58.0	99.0	2.0	101.0
CCC(=NNC(=O)CSCc1ccc(Cl)cc1)c1ccc2c(c1)OCCO2	nt	nt	nt	-1.0	nt	nt	nt	nt	nt
CCOC(=O)c1c(-c2ccccc2)csc1NC(=O)CCN1C(=O)c2ccccc2C1=O	i	-7.0	224.1	-0.8	94.0	97.0	nt	nt	nt
Cc1ccc(NC(=O)c2ccc(NCCCN3CCC(C)CC3)c([N+](=O)[O-])c2)cc1F	i	23.0	276.3	4.3	105.0	158.0*	153.0	34.0	107.0
